In ChEMBL document CHEMBL3784986, “Discovery and Characterization of Biased Allosteric Agonists of the Chemokine Receptor CXCR3” (J Med Chem, 2016):
Active and inactive are the calls of the source. No cut-off for these calls is given here.

Assays:
[1] = Cytotoxicity against HEK293T cells expressing CXCR3 at 10 uM incubated overnight by ApoTox-Glo Triplex assay; format: cell-based; details: human, hek-293t
Outline: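 10,000 HEK293T cells stably expressing CXCR3 incubated overnight with compound at 10 µM. ApoTox-Glo triplex. Viability read by fluorescence at 400Ex/505Em (GF-AFC) and cytotoxicity at 485Ex/520Em (bis-AAF-R110), each after a 30 min reagent step. Caspase-3/7 luminescence then read after a further 30 min.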

[2] = molecular target: T1, C-X-C chemokine receptor type 3 (Homo sapiens) (UniProt P49682); test: Inhibition of CXCL10-mediated activation of human CXCR3 expressed in HEK cells; format: cell-based; details: HEK293
T1 sequence (whole entry): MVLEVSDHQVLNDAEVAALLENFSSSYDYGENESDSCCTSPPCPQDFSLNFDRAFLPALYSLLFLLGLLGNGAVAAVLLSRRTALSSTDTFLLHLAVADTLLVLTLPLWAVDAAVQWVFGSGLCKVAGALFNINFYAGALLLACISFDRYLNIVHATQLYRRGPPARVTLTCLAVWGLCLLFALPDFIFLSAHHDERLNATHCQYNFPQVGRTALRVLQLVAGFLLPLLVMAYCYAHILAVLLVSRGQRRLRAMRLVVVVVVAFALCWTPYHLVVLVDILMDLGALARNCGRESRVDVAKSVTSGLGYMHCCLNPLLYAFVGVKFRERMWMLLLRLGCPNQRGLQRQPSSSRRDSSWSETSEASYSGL

[3] = molecular target: T1, C-X-C chemokine receptor type 3 (Homo sapiens); test: Inhibition of CXCL11-mediated activation of human CXCR3 expressed in HEK cells; format: cell-based; details: HEK293
[4] = molecular target: T1, C-X-C chemokine receptor type 3 (Homo sapiens); test: Positive allosteric modulation of ProLink1-tagged wild type CXCR3 (unknown origin) expressed in HEK293T cells assessed as beta-arrestin-2 recruitment incubated for 4 hrs by chemiluminescence-based microplate reader method; format: cell-based; details: HEK-293T
Outline: (§1)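 HEK293 cells stably expressing β-gal enzyme acceptor, transiently transfected with PK1- or PK2-tagged wild-type CXCR3, 2000 cells/well, grown overnight at 37 °C. Compounds or CXCL11 in PBS pH 7.4 with 0.20% BSA added for 4 h. Detection mix 60 min at room temperature, then chemiluminescence read. Efficacy expressed as % of CXCL11 effect. Two to three experiments in triplicate.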

[5] = molecular target: T1, C-X-C chemokine receptor type 3 (Homo sapiens); test: Positive allosteric modulation of human CXCR3 expressed in HEK293T cell membranes after 30 mins by [35S]GTPgammaS incorporation assay relative to CXCL11; format: functional; details: HEK-293T
Outline: (§2)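 Membranes from HEK293 cells stably expressing CXCR3 (30 µg/mL protein) in 20 mM HEPES, 10 mM MgCl2, 100 mM NaCl, 100 mg/L saponin, pH 7.4. Compound plus 1 µM GDP preincubated 30 min at 37 °C, then 0.10 nM [35S]GTPγS added for 30 min at 37 °C. Filtered on GF/B and counted. Efficacy expressed as % of CXCL11. Three experiments in triplicate, pEC50 by nonlinear regression.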

[6] = molecular target: T1, C-X-C chemokine receptor type 3 (Homo sapiens); test: Positive allosteric modulation of ProLink1-tagged wild type CXCR3 (unknown origin) expressed in HEK293T cells assessed as beta-arrestin-2 recruitment incubated for 4 hrs by chemiluminescence-based microplate reader method relative to CXCL11; format: cell-based; details: HEK-293T; outline: as §1
[7] = molecular target: T1, C-X-C chemokine receptor type 3 (Homo sapiens); test: Positive allosteric modulation of ProLink2-tagged wild type CXCR3 (unknown origin) expressed in HEK293T cells assessed as beta-arrestin-2 recruitment incubated for 4 hrs by chemiluminescence-based microplate reader method relative to CXCL11; format: cell-based; details: HEK-293T; outline: as §1
[8] = molecular target: T1, C-X-C chemokine receptor type 3 (Homo sapiens); test: Positive allosteric modulation of human CXCR3 expressed in HEK293T cell membranes after 30 mins by [35S]GTPgammaS incorporation assay; format: functional; details: HEK-293T; outline: as §2

inhibition [2] | inhibition [3] | pEC50 [4] | Efficacy [5] | Efficacy [6] | Efficacy [7] | pEC50 [8] | Activity [8] | SMILES | Activity [1]
inactive | inactive | inactive | 29% | inactive | – | – | – | CC(C)(C)OC(=O)N[C@@H](CCCCNC(=O)[C@@H]1Cc2ccccc2CN1C(=O)CCCc1ccccc1)C(=O)NCC(c1ccccc1)c1ccccc1 | Non-toxic
inactive | inactive | – | 25% | 28% | 79% | – | – | N[C@H](CCCCNC(=O)[C@@H]1Cc2ccccc2CN1C(=O)CCC(=O)c1ccccc1)C(=O)NCC(c1ccccc1)c1ccccc1 | –
inactive | inactive | – | inactive | 17% | 27% | inactive | – | N[C@@H](CCCCNC(=O)[C@@H]1Cc2ccccc2CN1C(=O)CCC(=O)c1ccccc1)C(=O)NCC(c1ccccc1)c1ccccc1 | –
– | – | – | 33% | 36% | 30% | – | – | CC(C)(C)OC(=O)NCCCC[C@@H](NC(=O)[C@@H]1Cc2ccccc2CN1C(=O)CCC(=O)c1ccccc1)C(=O)NCC(c1ccccc1)c1ccccc1 | –
inactive | inactive | inactive | inactive | inactive | – | inactive | – | CC(C)(C)OC(=O)N[C@@H](CCCCNC(=O)[C@@H]1Cc2ccccc2CN1C(=O)CCC(=O)c1cccs1)C(=O)NCC(c1ccccc1)c1ccccc1 | –
inactive | inactive | – | 30% | 19% | 29% | – | – | CC(C)(C)OC(=O)N[C@@H](CCCCNC(=O)[C@@H]1Cc2ccccc2CN1C(=O)CCc1ccccc1)C(=O)NCC(c1ccccc1)c1ccccc1 | Non-toxic
– | – | – | 109% | 139% | – | – | Dose-dependent effect | NCCCC[C@H](NC(=O)[C@@H]1Cc2ccccc2CN1C(=O)CCC(=O)c1ccccc1)C(=O)NCC(c1ccccc1)c1ccccc1.O=C(O)C(F)(F)F | Non-toxic
inactive | inactive | – | inactive | 20% | 91% | inactive | – | N[C@@H](CCCCNC(=O)[C@@H]1Cc2ccccc2CN1C(=O)CCCC(=O)c1ccccc1)C(=O)NCC(c1ccccc1)c1ccccc1 | –
inactive | inactive | inactive | inactive | inactive | – | inactive | – | CC(C)(C)OC(=O)N[C@@H](CCCCNC(=O)[C@@H]1Cc2ccccc2CN1C(=O)CCC(=O)c1ccco1)C(=O)NCC(c1ccccc1)c1ccccc1 | –
inactive | inactive | inactive | inactive | inactive | – | inactive | – | CC(C)(C)OC(=O)N[C@@H](CCCCNC(=O)[C@@H]1Cc2ccccc2CN1C(=O)CCC(=O)N1CCOCC1)C(=O)NCC(c1ccccc1)c1ccccc1 | –
inactive | inactive | inactive | 25% | inactive | – | – | – | CC(C)(C)OC(=O)N[C@@H](CCCCNC(=O)[C@@H]1Cc2ccccc2CN1C(=O)CCC(=O)c1ccc(S(C)(=O)=O)cc1)C(=O)NCC(c1ccccc1)c1ccccc1 | Non-toxic
inactive | inactive | – | 34% | 31% | 79% | – | – | CC(C)(C)OC(=O)N[C@@H](CCCCNC(=O)[C@@H]1Cc2ccccc2CN1)C(=O)NCC(c1ccccc1)c1ccccc1 | Non-toxic
inactive | inactive | – | inactive | 20% | 56% | inactive | – | CC(C)(C)OC(=O)N[C@@H](CCCCNC(=O)[C@@H]1Cc2ccccc2CN1C(=O)CCCC(=O)c1ccccc1)C(=O)NCC(c1ccccc1)c1ccccc1 | Non-toxic
inactive | inactive | – | – | – | – | – | – | CC(C)(C)OC(=O)N[C@H](CCCCNC(=O)[C@@H]1Cc2ccccc2CN1)C(=O)NCC(c1ccccc1)c1ccccc1 | Non-toxic
inactive | inactive | inactive | 20% | inactive | – | – | – | CC(C)(C)OC(=O)N[C@@H](CCCCNC(=O)[C@@H]1Cc2ccccc2CN1C(=O)CCC(=O)c1ccc(F)cc1)C(=O)NCC(c1ccccc1)c1ccccc1 | Non-toxic
inactive | inactive | inactive | inactive | inactive | – | inactive | – | CC(C)(C)OC(=O)N[C@@H](CCCCNC(=O)[C@@H]1Cc2ccccc2CN1C(=O)CCC(=O)N1CCCCC1)C(=O)NCC(c1ccccc1)c1ccccc1 | –
inactive | inactive | – | 40% | 14% | 85% | – | – | N[C@@H](CCCCNC(=O)[C@@H]1Cc2ccccc2CN1)C(=O)NCC(c1ccccc1)c1ccccc1 | –
inactive | inactive | – | inactive | 16% | 88% | inactive | – | CC(C)(C)OC(=O)N[C@H](CCCCNC(=O)[C@@H]1Cc2ccccc2CN1C(=O)CCC(=O)c1ccccc1)C(=O)NCC(c1ccccc1)c1ccccc1 | Non-toxic
– | – | – | 85% | 108% | 198% | – | – | NCCCC[C@@H](NC(=O)[C@@H]1Cc2ccccc2CN1C(=O)CCC(=O)c1ccccc1)C(=O)NCC(c1ccccc1)c1ccccc1 | –
– | – | – | – | – | – | – | – | CC(C)(C)OC(=O)NCCCC[C@H](NC(=O)OCc1ccccc1)C(=O)NCC(c1ccccc1)c1ccccc1 | Non-toxic
inactive | inactive | – | inactive | 34% | 63% | inactive | – | CC(=O)CCC(=O)N1Cc2ccccc2C[C@H]1C(=O)NCCCC[C@H](NC(=O)OC(C)(C)C)C(=O)NCC(c1ccccc1)c1ccccc1 | Non-toxic
inactive | inactive | inactive | inactive | inactive | – | inactive | – | CN1CCN(C(=O)CCC(=O)N2Cc3ccccc3C[C@H]2C(=O)NCCCC[C@H](NC(=O)OC(C)(C)C)C(=O)NCC(c2ccccc2)c2ccccc2)CC1 | –
inactive | inactive | inactive | 18% | inactive | – | – | – | COc1ccc(C(=O)CCC(=O)N2Cc3ccccc3C[C@H]2C(=O)NCCCC[C@H](NC(=O)OC(C)(C)C)C(=O)NCC(c2ccccc2)c2ccccc2)cc1OC | Non-toxic
